# Measured values collected from several papers.
# Compare with care: the assays were run in different laboratories.
SMILES,tested on,test,system,conditions,measurement,value
O=C(c1cccc(F)c1)c1c[nH]c2ncc(-c3ccc(N4CCNCC4)nc3)cc12,A549,"cell growth or viability, MTT",,"10 µM, 48 h",viability,62.8%
C[C@@H]1[C@H](O)[C@@H](C)/C=C/C=C/C=C/C=C/C=C/C=C/C=C/[C@H](O[C@@H]2O[C@H](C)[C@@H](O)[C@H](N)[C@@H]2O)C[C@@H]2O[C@](O)(C[C@@H](O)C[C@@H](O)[C@H](O)CC[C@@H](O)C[C@@H](O)CC(=O)O[C@H]1C)C[C@H](O)[C@H]2C(=O)O,Leishmania donovani,parasite growth,THP-1,"intracellular, amastigote",IC90,1.7 mg/L
O=C(N/N=C1\C(=O)N(Cc2ccccc2)c2ccc(Cl)cc21)c1cc2ccccc2[nH]1,A549,cell growth or viability,,,IC50,0.76 µM
COc1ccc(O)c(C(C)(C)C)c1,,ABTS scavenging,,,IC50,5.07 mg/L
COC(=O)C(Cc1ccccc1)n1c(C)nc2c(N)nc(N)nc21 (stereo not drawn),unidentified influenza virus,viral replication,"A549, H1N1 PR8",24 h,IC50,0.039 µM
CC(C)(C)OC(=O)N1CCN(c2cc(-c3cnc4[nH]cc(C(=O)c5ccc(F)cc5)c4c3)ccn2)CC1,A549,"cell growth or viability, MTT",,"10 µM, 48 h",viability,84.2%
N=C(N)c1ccc(OCCCCCOc2ccc(C(=N)N)cc2)cc1,Leishmania donovani,"parasite growth, resazurin",,"72 h, promastigote",IC90,2 mg/L
O=C(c1ccc(F)cc1)c1c[nH]c2ncc(-c3ccc(N4CCOCC4)nc3)cc12,A549,"cell growth or viability, MTT",,"10 µM, 48 h",viability,77.1%
O=C(NCCCCCCCCNc1c2c(nc3ccccc13)CCCC2)c1ccccc1O,,ABTS scavenging,,1 h,IC50,25.9 µM
Oc1c(Cl)cc(Cl)c(Cl)c1Cc1c(O)c(Cl)cc(Cl)c1Cl,Betapolyomavirus hominis,"viral replication, inhibitor, qPCR",Vero,"30 µM, 5 days",inhibition,~70%
Cc1nc2c(N)nc(=O)[nH]c2n1CC(=O)O,unidentified influenza virus,viral replication,"A549, H1N1 PR8",24 h,IC50,0.039 µM
Cc1ccc(CN2C(=O)/C(=N\NC(=O)c3cc4ccccc4[nH]3)c3ccccc32)cc1,A549,cell growth or viability,,30 µM,inhibition,91.9%
Nc1ncnc2c([C@@H]3N[C@H](CO)[C@@H](O)[C@H]3O)c[nH]c12,unidentified influenza virus,"viral replication, inhibitor",MDCK,0.1 µM,inhibition,0%
N#Cc1cc2c(-c3ccccc3)n[nH]c2c(Nc2ccccc2)n1,PC-3,"cell growth or viability, MTS",,48 h,IC50,2.1 µM
Cc1nc2c(N)nc(N)nc2n1CC(=O)O,unidentified influenza virus,viral replication,"A549, H1N1 PR8",24 h,IC50,0.526 µM
C[C@]12C=CC(=O)C[C@@H]1CC[C@@H]1[C@@H]2C(=O)C[C@@]2(C)[C@H]1CC[C@]2(C)O,NIH3T3,"cell growth or viability, MTT",,24 h,IC50,> 30 µM
Cc1nc2c(N)nc(N)nc2n1C(Cc1ccccc1)C(=O)O (stereo not drawn),unidentified influenza virus,viral replication,"A549, H1N1 PR8",24 h,IC50,0.21 µM
CC(C)=CCC/C(C)=C/COc1cc(O)cc(O)c1C(=O)c1ccccc1,,"ABTS scavenging, absorbance",,5 min,IC50,380 µM
